# Publication PMC3577957 (Insect biochemistry and molecular biology, 2012)
# Marks after values point to notes of the source that are not given here.
# Experiments:
# Hv-mEH1 [1] = target: T1, Hv-mEH1 (Chloridea virescens, UniProt L7R9X8); experiment: Fluorescent substrate assay, Hv-mEH1; format: biochemical, Heliothis virescens; conditions: 50 mM Tris-HCl, pH 8.0, 5 μM substrate (25 μM for CMNGC), 100 μM OTFP, 1% DMSO, 0.1 mg ml^−1 BSA, 30°C
# Summary of the method: (§1)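 Enzyme was microsomal fraction from High Five cells infected with recombinant baculovirus (MOI 0.5, 27°C, 65 h p.i.), solubilized with 0.5% Triton X-100, and taken as the 163,000 xg supernatant. Enzyme was preincubated 5 min with OTFP before α-cyanoester/carbonate epoxide substrate was added. Fluorescence (ex 330/em 465 nm) was read every 30 s for 10 min. Aldehyde product was quantified against a 6-methoxy-2-naphthaldehyde standard curve. No-OTFP controls measured ester hydrolysis. Quadruplicate wells, ≥3 plates.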
# MsJHEH [2] = target: T2, MsJHEH (Manduca sexta, UniProt Q25489); experiment: Fluorescent substrate assay, MsJHEH; format: biochemical; conditions: 50 mM Tris-HCl, pH 8.0, 5 μM substrate (25 μM for CMNGC), 100 μM OTFP, 1% DMSO, 0.1 mg ml^−1 BSA, 30°C
# T2 sequence (Q25489 1-462): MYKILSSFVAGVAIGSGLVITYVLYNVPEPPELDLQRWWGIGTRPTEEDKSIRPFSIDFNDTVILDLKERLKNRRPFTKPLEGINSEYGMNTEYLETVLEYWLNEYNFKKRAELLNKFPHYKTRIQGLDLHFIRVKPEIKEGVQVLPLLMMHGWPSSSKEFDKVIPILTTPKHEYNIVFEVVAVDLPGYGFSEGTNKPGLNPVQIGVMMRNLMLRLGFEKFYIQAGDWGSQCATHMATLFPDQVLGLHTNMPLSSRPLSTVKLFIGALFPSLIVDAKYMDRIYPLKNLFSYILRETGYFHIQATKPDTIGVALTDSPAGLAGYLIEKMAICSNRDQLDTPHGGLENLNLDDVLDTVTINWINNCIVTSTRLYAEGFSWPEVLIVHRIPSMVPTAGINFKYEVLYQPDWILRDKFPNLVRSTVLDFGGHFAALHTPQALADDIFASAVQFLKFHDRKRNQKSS
# Summary of the method: as §1
# [3] = target: T3, hmEH (human microsomal EH, EPHX1) (Homo sapiens, UniProt P07099); experiment: Fluorescent substrate assay, hmEH; format: biochemical; conditions: 50 mM Tris-HCl, pH 8.0, 5 μM substrate, 100 μM OTFP, 1% DMSO, 0.1 mg ml^−1 BSA, 30°C
# T3 sequence (P07099 1-455): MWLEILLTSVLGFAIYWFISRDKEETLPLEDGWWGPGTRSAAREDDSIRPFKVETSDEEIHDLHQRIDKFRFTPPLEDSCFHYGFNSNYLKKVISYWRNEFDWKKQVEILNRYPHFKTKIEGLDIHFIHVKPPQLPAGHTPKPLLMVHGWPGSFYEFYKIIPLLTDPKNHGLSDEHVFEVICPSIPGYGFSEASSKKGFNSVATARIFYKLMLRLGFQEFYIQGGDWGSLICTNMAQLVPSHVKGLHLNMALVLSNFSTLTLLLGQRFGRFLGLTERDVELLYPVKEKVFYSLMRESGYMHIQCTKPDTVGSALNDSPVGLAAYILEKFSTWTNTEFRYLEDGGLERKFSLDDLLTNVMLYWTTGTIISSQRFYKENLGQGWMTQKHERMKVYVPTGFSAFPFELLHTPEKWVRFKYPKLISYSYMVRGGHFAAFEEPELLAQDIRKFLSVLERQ
# Hv-mEH1 [4] = target: T1, Hv-mEH1; experiment: JH III partition assay and kinetic constant determination, Hv-mEH1; format: biochemical, Heliothis virescens
# Summary of the method: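 Recombinant enzyme expressed in baculovirus-infected High Five cells (MOI 0.5, 27°C, harvested 65 h p.i.). Used the Triton X-100-solubilized microsomal supernatant. Tritiated JH III partition assay at eight concentrations (96 to 11,190 nM), with 1% ethanol and 0.1 mg ml−1 BSA. Ran 5 to 30 min with ≤15% hydrolysis, non-enzymatic background subtracted. KM/Vmax fitted by enzyme kinetics, triplicate, repeated three times.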
# MsJHEH [5] = target: T2, MsJHEH; conditions: cited from earlier work
# Bommo-JHEH = conditions: ref Zhang et al., 2005; cited from earlier work
# [6] = target: T3, hmEH (human microsomal EH, EPHX1); conditions: 25 μM CMNGC; ref Morisseau et al., 2011; cited from earlier work
# Hv-mEH1 [7] = target: T1, Hv-mEH1; experiment: Partition assay with radiolabeled general epoxide substrates, Hv-mEH1; format: biochemical, Heliothis virescens; conditions: 100 mM sodium phosphate, pH 8.0, 50 μM substrate, 1% ethanol, 0.1 mg ml^−1 BSA, 30°C; corrected for background hydrolysis
# Summary of the method: (§2)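 Microsomal enzyme came from baculovirus-infected High Five cells (MOI 0.5, 65 h p.i., Triton X-100 extract, 163,000 xg supernatant). Partition assay used tritium-labeled cis-stilbene oxide, trans-stilbene oxide or t-DPPO. Enzyme amount was set so at most 15% of substrate was hydrolyzed. Assays were run in triplicate and repeated at least three times. Results are mean ± standard deviation.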
# MsJHEH [8] = target: T2, MsJHEH; experiment: Partition assay with radiolabeled general epoxide substrates, MsJHEH; format: biochemical; conditions: 100 mM sodium phosphate, pH 8.0, 50 μM substrate, 1% ethanol, 0.1 mg ml^−1 BSA, 30°C; corrected for background hydrolysis
# Summary of the method: as §2
SMILES,Specific Activity Hv-mEH1 with fluorescent substrates (Hv-mEH1 [1]),Specific Activity MsJHEH with fluorescent substrates (MsJHEH [2]) [nmol/min/mg],Specific Activity hmEH with fluorescent substrates [3] [nmol/min/mg],Specific Activity Hv-mEH1 (Hv-mEH1 [7]) [nmol/min/mg],Specific Activity MsJHEH (MsJHEH [8]) [nmol/min/mg],other results
"CC[C@@H]1O[C@H]1COC(=O)OC(C#N)c1ccc2cc(OC)ccc2c1 (relative stereo) [MNPEC, cyano-(6-methoxy-naphthalen-2-yl)-methyl trans-((3-ethyl-oxiran-2-yl)methyl) carbonate]",122 ± 11 nmol/min/mg,0.8 ± 0.1,< 1.0,–,–,–
"COC(=O)/C=C(\C)CC/C=C(\C)CC[C@H]1OC1(C)C [JH III, juvenile hormone (JH) III]",–,–,–,–,–,"specificity constant (kcat/KM ratio) of Hv-mEH1 for JH III (Hv-mEH1 [4]): 630 M⁻¹ s⁻¹; Vmax of Hv-mEH1 for JH III (Hv-mEH1 [4]; 100 mM sodium phosphate, pH 8.0, 30°C, JH III diol formed): 1.7 ± 0.1 nmol/min/mg; kcat of Hv-mEH1 for JH III (Hv-mEH1 [4]; calculated using estimated molecular mass of 53.1 kDa): 0.002 s⁻¹; Vmax of MsJHEH for JH III (MsJHEH [5]; ref Severson et al., 2002): 59 nmol/min/mg; specificity constant of MsJHEH for JH III (MsJHEH [5]; ref Touhara and Prestwich, 1993): 290000 M⁻¹ s⁻¹; specificity constant of Bommo-JHEH for JH III (Bommo-JHEH): 77000 M⁻¹ s⁻¹"
"COc1ccc2cc(C(C#N)OC(=O)OCC3CO3)ccc2c1 (stereo not drawn) [CMNGC, cyano(6-methoxy-naphthalen-2-yl)methyl oxiran-2-ylmethyl carbonate]",0.03 ± 0.001 nmol/min/mg,3.3 ± 0.2,–,–,–,Specific Activity hmEH with CMNGC [6]: 25 ± 2 ^b nmol min^−1 mg^−1
"COc1ccc2cc(C(C#N)OC(=O)C[C@@H]3O[C@H]3c3ccccc3)ccc2c1 (relative stereo) [MNPE, cyano(2-methoxynaphthalen-6-yl)methyl trans-(2-(3-phenyloxiran-2-yl))acetate]",138 ± 9 nmol/min/mg,8.9 ± 0.4,< 1.0,–,–,–
"c1ccc([C@H]2O[C@H]2c2ccccc2)cc1 [c-SO, cis-stilbene oxide]",–,–,–,45.8 ± 7.0,3.7 ± 0.5,–
"c1ccc(CC2OC2c2ccccc2)cc1 (stereo not drawn) [t-DPPO, trans-diphenylpropene oxide]",–,–,–,0.1 ± 0.04,18.3 ± 4.0,–
"c1ccc([C@@H]2O[C@H]2c2ccccc2)cc1 (relative stereo) [t-SO, trans-stilbene oxide]",–,–,–,0.3 ± 0.01,2.1 ± 0.3,–
"COc1ccc2cc(C(C#N)OC(=O)OC[C@@H]3O[C@H]3c3ccccc3)ccc2c1 (relative stereo) [MNPC, cyano(6-methoxy-naphthalen-2-yl)methyl trans-[(3-phenyloxiran-2-yl)methyl] carbonate]",816 ± 140 nmol/min/mg,29 ± 18,< 1.0,–,–,–
"CCC[C@@H]1O[C@H]1CC(=O)OC(C#N)c1ccc2cc(OC)ccc2c1 (relative stereo) [MNHE, cyano(2-methoxynaphthalen-6-yl)methyl trans-2-(3-propyloxiran-2-yl)acetate]","1,180 ± 8 nmol min^−1 mg^−1",38 ± 3,< 1.0,–,–,–
"COc1ccc2cc(C(C#N)OC(=O)OCC3OC3(C)C)ccc2c1 (stereo not drawn) [MNiPC, cyano-(6-methoxy-naphthalen-2-yl)-methyl 3,3-dimethyl-oxiranylmethyl carbonate]",3.7 ± 1.1 nmol/min/mg,1.3 ± 0.5,< 1.0,–,–,–
